Screens: PubChem, several laboratories
DAX1 inh-1: DAX1 (NR0B1) inhibitors, primary screen, cell-based, HEK293, Gal4-DAX1, luciferase luminescence; Nuclear receptor subfamily 0 group B member 1 (Homo sapiens), P51843; HEK293 Gal4-DAX1 luciferase reporter; inhibition, % at 6.75 µM; 0.99% of 340,000 active;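 active = inhibition above the mean over all tested compounds plus 3 SD, cut at about 4.2% in these data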;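 note: 0% = DAX1-transfected cells with DMSO and 100% = empty-vector control cells with DMSO; inhibition shows as a rise in luminescence from relieved DAX1 repression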
Target sequence (P51843 207-470 limits assumed): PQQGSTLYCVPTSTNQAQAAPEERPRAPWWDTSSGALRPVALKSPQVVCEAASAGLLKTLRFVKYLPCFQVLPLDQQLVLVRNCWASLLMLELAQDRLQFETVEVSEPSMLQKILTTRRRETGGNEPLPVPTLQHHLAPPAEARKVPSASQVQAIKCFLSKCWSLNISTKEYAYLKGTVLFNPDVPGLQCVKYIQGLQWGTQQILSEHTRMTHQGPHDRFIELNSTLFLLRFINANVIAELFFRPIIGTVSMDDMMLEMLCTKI
NR2E3 ag-1: inhibitors of NR2E3-RetCOR corepressor binding, primary screen, NR2E3 agonist project, biochemical, TR-FRET, GST-NR2E3, biotin-RetCOR; 1536-well; Photoreceptor-specific nuclear receptor (Homo sapiens), Q9Y5X4; 0.12% of 320,000 active; AID 2300, 2010; inhibition of corepressor binding, % at 4.78 µM;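 active = percent inhibition above the cutoff of mean plus 3 SD of all tested compounds, set per screening campaign, cut at about 20% in these data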;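 note: 0% = DMSO wells and 100% = biotin wells as full block of FRET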
Target sequence (Q9Y5X4 whole entry, looked up): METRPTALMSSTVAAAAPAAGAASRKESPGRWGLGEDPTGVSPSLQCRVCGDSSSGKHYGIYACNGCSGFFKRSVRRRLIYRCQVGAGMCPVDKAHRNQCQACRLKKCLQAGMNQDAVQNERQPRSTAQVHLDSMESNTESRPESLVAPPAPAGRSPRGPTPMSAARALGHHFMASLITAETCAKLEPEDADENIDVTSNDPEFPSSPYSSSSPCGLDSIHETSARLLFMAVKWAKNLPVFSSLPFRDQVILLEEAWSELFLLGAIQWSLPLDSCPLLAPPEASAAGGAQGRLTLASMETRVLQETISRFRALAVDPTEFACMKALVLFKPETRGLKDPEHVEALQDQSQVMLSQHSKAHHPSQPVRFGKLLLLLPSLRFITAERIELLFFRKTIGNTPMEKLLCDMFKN
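Assay system: NR2E3–RetCOR corepressor complex. Quantity: 1.35 nM GST-NR2E3. Buffer or medium: pH 7.5 Tris-based buffer. Reagent: biotinylated RetCOR corepressor at 7 nM final. Schedule: 5 h at 4 °C. Detection: TR-FRET, emission read at 617 and 671 nm. Replicates: one well per compound, singlicate testing.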
JMJD2C inh: inhibitors of GASC-1 histone demethylase, primary screen, biochemical, fluorescence, DELFIA europium; Lysine-specific demethylase 4C (Homo sapiens), Q9H3R0; GST-JMJD2C(1-420) H3K9me3 demethylation; inhibition, % at 2.35 µM; 0.069% of 330,000 active;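 active = more than half of a compound's replicate wells show inhibition beyond 50%, single wells judged on their own value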;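 note: signal counts dimethyl H3K9 product captured on neutravidin plate; 0% = median of DMSO wells and 100% = 0.3 times that DMSO median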
NR2E3 ag-2: NR2E3 agonists in two-hybrid cells, primary screen, cell-based, luminescence, CHO-S, Gal4-NCOR/VP16-NR2E3; 0.35% of 360,000 active; inhibition of corepressor binding, % at 3.98 µM; luciferase; Photoreceptor-specific nuclear receptor (Homo sapiens), Q9Y5X4;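 active = inhibition above the mean of all tested compounds plus 3 SD, cut at about 70% in these data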;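 note: 0% = DMSO with NR2E3 transfected cells and 100% = cells lacking NR2E3 construct; higher means lower luciferase signal from less NR2E3 corepressor binding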
DAX1 inh-2: DAX1 (NR0B1) inhibitors on StAR promoter, primary screen, cell-based, luminescence, SF-1 (NR5A1), full-length DAX-1; AID 652010, 2013; 1.1% of 370,000 active; inhibition, % at 6.8 µM; HEK293T StAR-luciferase reporter, SF-1/DAX-1 repression relief;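 active = inhibition above the mean over all tested compounds plus 3 SD, cut at about 3.6% in these data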;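 note: 0% = DAX-1 cells with DMSO and 100% = cells lacking DAX-1 with DMSO; higher inhibition means more luminescence from relief of DAX-1 repression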
SMARCA2 activ: SMARCA2 (BRM) function activators, primary screen, cell-based, luminescence, high throughput. 1% of 370,000 active. AID 652017, 2013. MG213 cells, MMTV-luciferase reporter, dexamethasone, overnight. activation, % at 9.1 µM; in the data active = activation above about 7.8%;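 note: 0% = vehicle wells and 100% = reference activator wells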
NR2E3 ag confirm: NR2E3 agonist confirmation in cells, cell-based, luminescence, CHO-S two-hybrid. shares compounds with NR2E3 ag-2. CHO-S mammalian two-hybrid NR2E3-NCOR, luciferase luminescence. inhibition, % at 3.98 µM. 51% of 2,300 active;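 active = average inhibition above a cutoff equal to the mean inhibition of all tested compounds plus one SD, cut at about 70% in these data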;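 note: 0% = DMSO in NR2E3 cells and 100% = DMSO in cells lacking NR2E3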
VP16 counter: GAL4-VP16 reporter modulators, confirmation, counter-screen for NR2E3 agonist project, cell-based, luminescence, CHO-S, high throughput. shares compounds with NR2E3 ag-2. AID 624379, 2012. 29% of 2,300 active. inhibition, % at 3.98 µM. CHO-S GAL4-VP16 luciferase reporter;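 active = mean inhibition above a cutoff equal to the average over all tested compounds plus one standard deviation, cut at about 70% in these data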;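 note: luciferase from a UAS reporter driven by GAL4-VP16 transactivation; 0% = DMSO with VP16-transfected cells and 100% = DMSO with cells lacking VP16; higher means less reporter light so more repression of VP16 activity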
* = called active by the depositor; nt = not tested or not shown. A selection: hits, their analogues and other compounds. The true share with any hit is near 3.2%.

SMILES	DAX1 inh-1	NR2E3 ag-1	JMJD2C inh	NR2E3 ag-2	DAX1 inh-2	SMARCA2 activ	NR2E3 ag confirm	VP16 counter
C/C(CCC12CC3CC(CC(C3)C1)C2)=N\NC(N)=S	0	-3	-4	-36	0	-2	nt	nt
O=C(CCc1ccccc1-c1ccccc1CCNC(=O)c1c(F)cccc1F)NCc1ccccc1	nt	nt	nt	nt	-1	-1	nt	nt
COc1cc(/C=N/NC(=O)c2cc(C34CC5CC(CC(C5)C3)C4)[nH]n2)ccc1O	1	2	4	70*	0	0	12	7
O=S(=O)(Cc1ccccc1)Nc1ccc(F)cc1	0	nt	1	-10	-1	-1	nt	nt
CN(CC(=O)Nc1ccccc1Cl)C(=O)c1cccc(S(=O)(=O)N2CCN(Cc3ccccc3)CC2)c1	-4	1	6	102*	-6	-3	63	46
COc1ccc(CCN(C)C(=O)COc2ccc(C(=O)c3ccccc3)cc2)cc1OC	-2	-3	-27	10	-3	-2	nt	nt
Cc1nn(C(C)(C)C)c(C)c1/C=N/OC(=O)Nc1ccc(Cl)cc1	-9	-1	-4	97*	-3	-12	-3	91*
COc1cnc(-c2ccccn2)nc1N(C)c1ccccc1	-3	-2	8	105*	-2	-1	94*	-23
COC(=O)c1cc(-c2cc3ccccc3s2)c(=O)n2c1CCC2	nt	nt	nt	nt	0	3	nt	nt
CCCNC(=O)N1[C@@H](CO)[C@H](c2ccc(C3=CCCC3)cc2)[C@@H]1CN(CC)S(=O)(=O)c1ccccc1[N+](=O)[O-]	nt	nt	nt	nt	0	-5	nt	nt
Cc1cc(C)cc(N(CC(=O)NC2CCC(C)CC2)S(=O)(=O)c2ccc(Br)s2)c1 (stereo not given)	nt	nt	nt	nt	0	-1	nt	nt
Cn1c(Cc2cccs2)nnc1SCC(=O)Nc1ccc2c(c1)OCO2	nt	nt	nt	nt	0	-3	nt	nt
COc1ccc(-n2c(SCC(=O)Nc3cc(C)c(NC(=O)c4ccccc4)cc3OC)nnc2-c2cccnc2)cc1	nt	nt	nt	nt	0	-5	nt	nt
CN(c1nc2ccccc2[nH]c1=O)C1CCCCC1	1	2	0	55	0	-3	90*	73*
NS(=O)(=O)c1ccc(CCNC(=O)C(=O)NCC2OCCN2S(=O)(=O)c2ccc(F)cc2)cc1 (stereo not given)	0	2	-11	6	0	-1	nt	nt
CCN1CCCCC(NC(=O)c2ccccc2C)C1=O (stereo not given)	nt	nt	nt	nt	1	3	nt	nt
CN(CCCOC(=O)c1cccs1)C1CN(Cc2cn(Cc3ccccc3Cl)nn2)S(=O)(=O)C1 (stereo not given)	nt	nt	nt	nt	-1	-2	nt	nt
O=C(CCc1ccccc1)N[C@H]1[C@H](OCc2ccccc2)CCC[C@@]12C(=O)N(Cc1ccccc1)c1ccccc12	nt	nt	nt	nt	-1	-3	nt	nt
CN(C(=O)CCc1nnc(-c2ccc(-c3ccccc3)cc2)o1)C1CCOCC1	-1	-2	1	44	-5	-5	nt	nt
Cc1nc2ccccn2c1-c1csc(Nc2cccc(O)c2)n1	-3	nt	34	-17	-4	-3	nt	nt
COc1ccc(/C=C2\SC(N)=NC2=O)cc1Br	-1	0	6	-24	-1	-1	nt	nt
COc1ccc(/C=C2\SC(=N)N(c3nccs3)C2=O)cc1OC	-2	2	-4	74*	-2	1	24	25
O=c1cc(C(F)(F)F)nc(SCc2cccc3ccccc23)[nH]1	0	-1	-1	100*	-1	-2	98*	84*
C=CCN1C(=O)[C@@H](CC(=O)N2CCN(C(=O)c3ccco3)CC2)[C@]2(C(=O)OCC)CCCCC/C=C/12	nt	nt	nt	nt	0	-1	nt	nt
O=C(Nc1ccc(N2CCN(C(=O)c3ccco3)CC2)cc1)c1ccc2c(c1)OCO2	-3	0	7	52	0	-2	20	16
SMILES	DAX1 inh-1	NR2E3 ag-1	JMJD2C inh	NR2E3 ag-2	DAX1 inh-2	SMARCA2 activ	NR2E3 ag confirm	VP16 counter
Fc1cccc(NCc2cn3ccccc3n2)c1	1	4	-4	-120	4	4	nt	nt
CC1CCCC(C)N1C(=O)COC(=O)CNC(=O)c1ccc(Cl)cc1Cl (stereo not given)	2	-1	-1	-17	0	-4	nt	nt
COC(=O)[C@]12C[C@H](CC(=O)NCC3CCCCC3)C(=O)N(Cc3ccco3)C1=C[C@H](C(C)(C)C)O[C@@H]2C	nt	nt	nt	nt	0	-1	nt	nt
O=C(c1ccc(Cl)c(S(=O)(=O)N2CCCC2)c1)N1CCCC(C(F)(F)F)C1 (stereo not given)	0	0	4	8	0	0	nt	nt
Cc1ccc(S(=O)(=O)N2C[C@H]3[C@H]4C(=O)N(c5ccccc5)C(=O)[C@H]4CC(=O)[C@H]3[C@@H]2c2ccccc2F)cc1	nt	nt	nt	-24	0	1	nt	nt
C=CCn1c(Cc2cccs2)nnc1SCC(=O)Nc1ccc(OCc2ccccc2)cc1	nt	nt	nt	nt	-2	-4	nt	nt
CC(=O)N1[C@H](CO)[C@@H](c2ccccc2)[C@@H]1CN(C(=O)c1ccc(F)cc1)C(C)C	nt	nt	nt	nt	-1	-3	nt	nt
CCc1nnc(NS(=O)(=O)c2ccc(N/C=C/C(=O)c3ccc(C)cc3)cc2)s1	1	2	5	-52	2	7	nt	nt
CCOC(=O)[C@@]12CCCC3=C1N(CCC3)C(=O)[C@H]2CC(=O)NCCCN1CCCC1=O	nt	nt	nt	nt	-1	-2	nt	nt
COc1ccc(NS(=O)(=O)c2ccc3c(c2)NC(=O)CCS3)cc1Cl	0	-3	-12	60	0	-4	34	34
CCN(c1ccccc1)S(=O)(=O)c1ccc(Cl)c(C(=O)Nc2ccncc2)c1	0	nt	nt	19	-1	-6	nt	nt
N#CC(c1cccc(Cl)c1)c1ccc2c(C(F)(F)F)cc(C(F)(F)F)nc2n1 (stereo not given)	-1	1	0	110*	-1	-2	99*	91*
Cc1cccc(Cc2cnc(NC(=O)C3=NCCN3)s2)c1	0	-1	-4	-14	0	4	nt	nt
